Bioassay records as filed in PubChem.
Rows were chosen to be rich in hits. Some 2.6% of all compounds tested hit in one or more screens of this group.
XiGFP reactiv: reactivates the inactive X chromosome in mouse fibroblasts; XiGFP mouse fibroblasts, % GFP-positive cells imaging, 3 d; cells co-treated with 5-aza-dC sensitizer; scaled so ellipticine positive control = 100%; actives 0.055% (n = 360,000); activation, % at 7.58 µM;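 active = mean normalized replicate activation at least 10% and every replicate at or above 10%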;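 note: 0% = median of on-plate neutral control wells and 100% = ellipticine 6 µM median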
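Material: XiGFP fibroblasts, SV40-immortalized; Buffer or medium: DMEM containing 5-aza-dC; Compound dosing: single point; Times: 3 days compound exposure.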
PvdQ acylase: P. aeruginosa PvdQ acylase inhibition; AID 488965; inhibition, % at 10 µM; actives 0.063% (n = 340,000); purified PvdQ acylase, fluorescence plate reader; in the data active = inhibition above about 30%, passing the limit was not always enough;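 note: 0% = vehicle neutral wells and 100% = reference inhibitor wells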
SR-BI uptake up: enhances SR-BI lipid uptake from DiI-HDL; CHO ldlA[mSR-BI] cells, DiI-HDL uptake fluorescence, 3 h; 100 = double the neutral-control signal; actives 0.096% (n = 320,000); activation, % at 12.5 µM;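 active = mean replicate activation of at least 60% and every replicate at or above 60%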;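 note: 0% = median plate neutral-control signal and 100% = twice that signal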
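Material: SR-BI-overexpressing, LDLR-lacking CHO cells | Dosing: Single compound concentration, delivered by pin transfer | Probe or stimulus: Labelled HDL, 10 µg/mL | Signal: Bottom-read cell fluorescence after medium removal, ex 550/em 595 nm | Schedule: 3 h, 37 °C | Evaluation: HDL uptake via cellular fluorescence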
SR-BI HDL uptake: inhibitors of mouse SR-BI mediated HDL lipid uptake. Q61009. ldlA[mSR-BI] CHO cells, DiI-HDL uptake fluorescence, 3 h. inhibition, % at 12.5 µM. actives 0.96% (n = 320,000). AID 488896;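 active = mean replicate inhibition of at least 70% and a set share of replicates each scoring 70 or more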;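 note: 0% = median of neutral control wells and 100% = median of positive control wells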
dFosB act: activators of mouse delta FosB homodimer; purified delta FosB, TAMRA-CDK5 oligo fluorescence polarization; percent of positive-control signal above neutral wells; actives 0.99% (n = 340,000); P13346; activation, % at 25 µM;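 active = mean activation above about 17%, with every replicate also reaching it, limit read from the data, passing the limit was not always enough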
Target sequence (P13346 whole entry, looked up): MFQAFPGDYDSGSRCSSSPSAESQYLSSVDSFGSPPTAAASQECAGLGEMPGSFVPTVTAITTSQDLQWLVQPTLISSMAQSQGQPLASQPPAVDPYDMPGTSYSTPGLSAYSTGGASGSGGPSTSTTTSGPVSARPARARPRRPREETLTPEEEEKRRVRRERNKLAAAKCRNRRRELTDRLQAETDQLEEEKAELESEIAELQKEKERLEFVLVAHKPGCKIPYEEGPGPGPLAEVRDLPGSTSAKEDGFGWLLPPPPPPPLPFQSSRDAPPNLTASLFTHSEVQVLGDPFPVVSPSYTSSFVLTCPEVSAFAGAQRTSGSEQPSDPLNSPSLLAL
Ecoli rRNA inh: selective bacterial rRNA inhibition in E. coli. E. coli WT GFP vs humanized-ribosome RFP mutants, fluorescence, 24 h; active compounds read low; DMSO median 0, no signal -100. GFP signal change (wild-type ribosome), % (concentration not given with the values). actives 1.6% (n = 350,000);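 active = significant combined selectivity score with lowered wild-type GFP, culture density cut under 30%, mutant RFP and density less affected; inactive = any of these conditions unmet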
Starred values were filed as active, the others as inactive; nt = no result given; ! = a repeat was not active.

SMILES	XiGFP reactiv	PvdQ acylase	SR-BI uptake up	SR-BI HDL uptake	dFosB act	Ecoli rRNA inh
CCCCOc1ccc(C(=O)Nc2ccc(S(=O)(=O)Nc3onc(C)c3C)cc2)cc1	0	-21	2	-2	0	-24*
COc1cc(NC(=S)NC(=O)c2ccccc2F)ccc1NC(=O)c1cccs1	0	17	-83	83*	-9	-2
NCCNC(=O)c1c(NC(=O)c2ccccc2)sc2c1CCCC2	0	-16	-13	13	16	-22*
O=C1CC(SC(=Nc2ccccc2)Nc2ccccc2)C(=O)N1c1ccc(Cl)cc1 (stereo unspecified)	nt	-13	-71	71*	3	nt
CN(C)C(=O)C[C@@H]1CC[C@@H]2[C@H](COc3ccc(NC(=O)NCc4ccccc4)cc3C(=O)N2C)O1	0	nt	nt	nt	nt	2
CC(C)(C)OC(=O)NCCCC[C@H](NC(=O)[C@H](Cc1c[nH]c2ccccc12)NC(=O)OCc1ccccc1)C(=O)O	0	-14	7	-7	-5	2
Cc1cc(C)cc(OCC(=O)OCC(=O)N2CC(=O)Nc3ccccc32)c1	0	-14	12	-12	-9	12
COC(=O)[C@@]1(Cc2ccc(F)cc2)[C@H]2c3cc(C(=O)N4CCCC4)n(CCF)c3C[C@H]2CN1C(=O)c1ccccc1	0	nt	nt	nt	nt	-9
CCOc1ccc(-n2c(=S)sc3c(=O)[nH]c(SCC(=O)C(C)(C)C)nc32)cc1	0	7	5	-5	-6	-29*
Cc1cccc(NC(=O)C2CCN(S(=O)(=O)c3c(C)c(C)cc(C)c3C)CC2)n1	0	-7	-73	73*	-8	-13
CC[C@H](C)Cc1cn([C@@H](CCCN=C(N)N)C(=O)NCCCCCCCCCCC(=O)N2CCNCC2)nn1	0	2	-9	9	1	-37*
Cc1ccc(C=Nc2ccc(N(C)C)cc2)o1	nt	-14	2	-2	-2	3
COc1cccc(/C=N/n2c(=S)n(C)c3ccccc32)c1OC	nt	-10	-16	16	-9	nt
CCN(CC)CCCNC(=O)CSc1nc(-c2ccc(F)cc2)cc(C(F)(F)F)n1	0	-3	-86	86*	-5	4
Cc1cccc(C=Nc2ccc3c4c(cccc24)CC3)c1O	0	-4	-10	10	3	nt
CSc1nc2c(cc1C#N)CCC2	0	-7	3	-3	5	3
S=C1Cc2ccccc2C(c2ccc(Cl)cc2)N1 (stereo unspecified)	0	-17	-23	23	0	25
N#Cc1c(-c2ccccc2F)cc(C2CC2)nc1SCC(=O)c1cccs1	60*	4	-28	28	0	nt
CCN(CC)CCN(C(=O)c1ccc(Br)s1)c1nc2cc3c(cc2s1)OCO3	0	-4	-22	22	1	3
COc1cccc(S(=O)(=O)Nc2ccc3c(c2)C(=O)N(C)C[C@H](OC)[C@H](C)CN(Cc2ccccc2F)[C@@H](C)CO3)c1	0	nt	nt	nt	nt	-18*!
COc1ccc(CN(C)Cc2nc(Cc3ccccc3Cl)no2)cc1OC	33*	-1	nt	nt	-2	-14
COC(=O)Cn1c(=NC(=O)c2ccc(OC)cc2)sc2cc(OC)ccc21	0	5	-71	71*	3	8
COc1ccc(CCNC(=O)CNC(=O)c2ccco2)cc1	0	-10	25	-25	0	3
O=C(CSc1nnc(-c2c[nH]c3ccccc23)o1)N1CCCCC1	nt	-10	-11	11	-7	-33*
CC(=O)c1cccc(NS(=O)(=O)c2ccc(N/C=C/C(=O)c3ccc(F)cc3)cc2)c1	0	-15	6	-6	-2	nt
SMILES	XiGFP reactiv	PvdQ acylase	SR-BI uptake up	SR-BI HDL uptake	dFosB act	Ecoli rRNA inh
CC(NCCc1ccc(S(N)(=O)=O)cc1)C(=O)NCCc1ccc(F)cc1 (stereo unspecified)	0	-6	-5	5	0	7
COc1ccc(CSCC(=O)N/N=C/c2ccccc2OCc2ccccc2)cc1	nt	-3	-4	4	-4	nt
COc1ccc(Cl)cc1C(=O)Nc1ccc(S(N)(=O)=O)cc1	0	3	-27	27	-9	-4
Cc1ccc(-c2nc3cnccn3c2Nc2ccc3c(c2)OCO3)o1	0	9	-14	14	-13	-17*
O=C(N1CCN(c2ccccc2)CC1)C12CC3CC(CC(C3)C1)C2	nt	-5	12	-12	-6	-6
Cc1c(NC(=O)c2cc3nc(-c4ccc(Cl)cc4)cc(C(F)(F)F)n3n2)c(=O)n(-c2ccccc2)n1C	nt	2	-70	70*	-2	nt
Cc1nc(C(=O)NNC(=O)c2cccc(Cl)c2)c(C(F)(F)F)o1	3	-14	-3	3	-2	-27*
CC12CCC3C(CCC4CC(O)CCC43C)C1CC(O)C2 (stereo unspecified)	0	2	13	-13	6	-28*
CC(NC(=O)C12CC3CC(CC(C3)C1)C2)C(=O)N/N=C/C1=C(N2CCOCC2)C(=C\c2ccccc2)/CC1 (stereo unspecified)	0	-11	-51	51	-5	3
Cc1ccc(C2(c3noc(CN(C)Cc4ccccn4)n3)CCCC2)cc1	0	-13	-1	1	-5	-20
CCOCC(=O)Nc1nc2ccc(C)cc2s1	nt	32*	-3	3	-8	nt
CC(C)NC(=O)N(C)C[C@@H]1OCCCC[C@@H](C)Oc2ccc(NS(=O)(=O)c3ccc(Cl)cc3)cc2C(=O)N([C@H](C)CO)C[C@@H]1C	0	nt	nt	nt	nt	5
O=C(Cc1ccc(NC(=O)C2CCCN(C(=O)C3CCC3)C2)cc1)Nc1cccc(C(=O)N2CCCC2)c1 (stereo unspecified)	0	-13	-54	54	-7	0
COc1cccc(/C=C2\SC(=S)N(C(C(=O)O)c3ccccc3)C2=O)c1OC (stereo unspecified)	0	-2	27	-27	-1	-34*
CCCc1c(C(=O)NNc2ccccc2OC)cnn1-c1ccccc1	0	-14	17	-17	-19	-23*
O=C(Nc1ccc(Cl)c(Cl)c1)Nc1ccc(N2CCCC2)c(S(=O)(=O)Nc2ccccc2Cl)c1	0	-12	-86	86*	1	nt
O=C(N/N=C\c1cc([N+](=O)[O-])ccc1N1CCCC1)c1ccccn1	0	2	-73	73*	-4	9
CC(C(=O)NNS(=O)(=O)c1cccc(C(F)(F)F)c1)n1nnc(N2CCOCC2)n1 (stereo unspecified)	0	-17	-1	1	-11	7
Cc1ccc(S(=O)(=O)Nc2ccc3c(c2)C(=O)N([C@H](C)CO)C[C@@H](C)[C@@H](CN(C)S(=O)(=O)c2ccccc2)OCCCC[C@H](C)O3)cc1	0	nt	nt	nt	nt	0
CSc1ccc(N=Nc2c(C)[nH]n(C)c2=O)cc1	0	0	-4	4	-9	-24*
CN1CCN(C(=O)CC23CC4CC(CC(C4)C2)C3)CC1	nt	-4	4	-4	-6	nt
O=C(Nc1ccc(-c2csc(Nc3ccc(Cl)cc3)n2)cc1)c1ccccc1	0	-5	-93	93*	3	0
